About 1,100 (0.35%) of roughly 310,000 compounds were called active.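 Rule for the calls: active = fluorescence ratio B-score, a plate-corrected score, at least three library SD, with initial intensity B-score within 5 SD; inactive = the rest.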 The entries come from a sample that favours actives as a whole.
Target: Potassium voltage-gated channel subfamily KQT member 1 (Homo sapiens) (UniProt P51787)
Test: potentiators or activators of KCNQ1 channel, primary screen, cell-based, thallium flux, high-throughput (AID 2648)
Conditions: CHO-K1 KCNQ1, thallium flux FluxOR fluorescence, at 10 µM; active compounds read high
Procedure, shortened: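 Medium – assay buffer, equal DMSO in all wells · Material – CHO-K1 cell line with stable KCNQ1 potassium channel expression · Signal – kinetic FluxOR thallium fluorescence, 10-s 1-Hz baseline, 110-s post-stimulus read · Compound – single concentration per compound, DMSO matched to controls · Schedule – 37 °C overnight plating, 90-min dark dye load, 20-min compound pretreatment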

Chain of Potassium voltage-gated channel subfamily KQT member 1 (Homo sapiens) (P51787 whole entry, looked up): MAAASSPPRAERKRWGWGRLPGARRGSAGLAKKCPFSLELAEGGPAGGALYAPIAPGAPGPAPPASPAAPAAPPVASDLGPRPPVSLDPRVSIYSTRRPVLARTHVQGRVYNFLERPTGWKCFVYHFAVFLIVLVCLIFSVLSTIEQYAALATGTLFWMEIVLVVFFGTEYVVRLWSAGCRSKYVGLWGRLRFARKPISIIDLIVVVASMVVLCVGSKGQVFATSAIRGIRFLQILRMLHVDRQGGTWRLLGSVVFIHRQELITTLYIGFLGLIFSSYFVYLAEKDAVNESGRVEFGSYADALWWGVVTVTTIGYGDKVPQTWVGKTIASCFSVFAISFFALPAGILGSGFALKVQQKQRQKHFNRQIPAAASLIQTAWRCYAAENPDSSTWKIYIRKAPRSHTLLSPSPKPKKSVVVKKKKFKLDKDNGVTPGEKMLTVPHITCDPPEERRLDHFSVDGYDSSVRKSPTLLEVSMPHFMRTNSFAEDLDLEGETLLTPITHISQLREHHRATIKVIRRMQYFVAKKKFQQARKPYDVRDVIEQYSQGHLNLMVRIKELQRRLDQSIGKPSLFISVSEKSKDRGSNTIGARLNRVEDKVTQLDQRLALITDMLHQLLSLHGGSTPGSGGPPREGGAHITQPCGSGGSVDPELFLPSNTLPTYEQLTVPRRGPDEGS

Row | SMILES | B-score
1 | O=C(NNC(=S)NC1CCCCC1)c1ccccc1Cl | inactive
2 | Cc1ccc(N(CC(=O)NC2CCCCC2)C(=O)CCCC(=O)Nc2ccccn2)c(C)c1 | inactive
3 | CC(C)NC(=O)C(c1ccc(F)cc1)N(C(=O)CCC(=O)Nc1ccccn1)c1ccccc1F (stereo not drawn) | inactive
4 | COc1ccc(N(CC(=O)NCc2ccc(F)cc2)C(=O)CCC(=O)Nc2nccs2)cc1 | inactive
5 | Cc1c(N=Nc2ccc(N(C)C)cc2)c(=O)n(-c2ccccc2)n1C | inactive
6 | O=C(COc1cc2oc(=O)c3c(c2cc1Cl)CCC3)NCCCN1CCOCC1 | inactive
7 | Cc1ccc(NC2CCCN(C(=O)CCC3(C)CC3)C2)cc1C (stereo not drawn) | inactive
8 | O=[N+]([O-])c1ccccc1S(=O)(=O)Nc1cccc2cccnc12 | inactive
9 | CC(OC(=O)C1CC(=O)N(Cc2ccccc2)C1)C(=O)Nc1ccccc1[N+](=O)[O-] (stereo not drawn) | inactive
10 | C/C(=N\NC(=S)Nc1ccc(C)cc1)c1cc2ccccc2o1 | 28 (active)
11 | O=S(=O)(ON(c1ccccc1)S(=O)(=O)c1ccccc1)c1ccccc1 | inactive
12 | Oc1ccc2ccccc2c1N=Nc1nccs1 | 21 (active)
13 | Nc1ncnc(Nc2cccc(Cl)c2Cl)n1 | inactive
14 | O=C(Nc1ccc(CN2CCOCC2)cc1)c1cc(Cl)ccc1Cl | inactive
15 | COc1cccc(NC(=S)NCc2ccccn2)c1 | inactive
16 | CN1CCCN(C(=O)C2CCCCC2)CC1 | inactive
17 | CCOC(=O)N1CCN(C(=O)C(C)NC(=O)c2ccco2)CC1 (stereo not drawn) | inactive
18 | COC(=O)Cc1cnc(NC(=O)CSc2nc(C(C)C)cc(=O)[nH]2)s1 | inactive
19 | COc1cccc2sc(N(CCCN(C)C)C(=O)CCS(=O)(=O)c3ccccc3)nc12 | 8 (active)
20 | COc1cccc2sc(NNC(=O)c3nc4ccccc4s3)nc12 | 28 (active)
21 | C/C(Cl)=C\Cn1c(Nc2cccc(C)c2)nc2c1c(=O)n(C)c(=O)n2C | inactive
22 | O=C(Nc1nnc(-c2ccc(Cl)cc2)o1)c1ccccc1Br | 8 (active)
23 | Oc1ccc(Br)cc1C=Nc1ccc2[nH]ncc2c1 | inactive

Row | SMILES | B-score
24 | CC(C)Cc1nc(Nc2ccc(S(=O)(=O)N3CCCC3)cc2)c2nnn(Cc3ccccc3)c2n1 | inactive
25 | CC1CCN(C(=O)c2ccc(S(=O)(=O)Cc3cc(F)ccc3F)c([N+](=O)[O-])c2)CC1 | inactive
26 | c1ccc(NCc2cccc3ccccc23)nc1 | inactive
27 | COc1ccc(C(=O)NC(=S)NNC(=O)c2c(-c3ccccc3)noc2C)cc1 | inactive
28 | Cc1cccc(C(=O)N2CCN(S(=O)(=O)N3CCCCC3)CC2)c1 | inactive
29 | COc1ccc(/C=C2\SC(=N)N(c3ccc(F)cc3)C2=O)cc1 | inactive
30 | Clc1cccc(N=C2NN=C(c3ccc4c(c3)OCCO4)CS2)c1 | inactive
31 | Cc1cc(Nc2cc(N3CCN(C)CC3)nc(Sc3ccc(NC(=O)C4CC4)cc3)n2)n[nH]1 | 7 (active)
32 | CCc1ccc(NC(=O)C(=O)NNC(=O)c2cccs2)cc1 | 54 (active)
33 | CC(C)C(=O)Nc1ccc(C(=O)NNC(=O)c2cccs2)cc1 | inactive
34 | Cc1cccc(C(=O)NC(=S)N(C)C2CCCCC2)c1 | 16 (active)
35 | N#CCc1ccc(OC(=O)c2cccnc2)cc1 | inactive
36 | CN(c1ccccn1)c1ncnc2[nH]ncc12 | inactive
37 | CN(CC(=O)Nc1ccccc1C(F)(F)F)C(=O)Cc1ccccc1F | inactive
38 | CSc1ncccc1C(=O)Nc1ccc(C)cn1 | inactive
39 | CCn1c(O)c(N=NC(=O)c2cccc(S(=O)(=O)N3CCCCC3)c2)c2ccccc21 | inactive
40 | CCCc1ccc(OCCNC(=O)c2ccco2)cc1 | inactive
41 | COC(=O)C1=C(C(=O)OC)[C@@H]2N(C)c3ccccc3[C@@]23C[C@@H](C(=O)OC)N(C(=O)c2ccco2)C3=N1 | inactive
42 | CCCCNC(=O)C1CCCNC1=O (stereo not drawn) | inactive
43 | O=c1c2cc(Br)ccc2nc(-c2cccc(Cl)c2)n1O | 89 (active)
44 | O=C(NC1CCCCC1)c1ccc(-c2ccc(Cl)cc2)o1 | inactive
45 | O=C(NCCN1CCOCC1)[C@H](Cc1ccccc1)N1C(=O)c2ccccc2C1=O | 11 (active)
46 | Cc1ccc2sc(N(CCN(C)C)C(=O)/C=C/c3cccs3)nc2c1C | inactive

Row | SMILES | B-score
47 | COC(=O)C1CCN(C(=O)c2ccc3oc(Cc4ccc(Cl)cc4)nc3c2)CC1 | inactive
48 | O=C1NC(c2ccccc2)CCC1(Cl)Cl (stereo not drawn) | inactive
49 | CC(C)c1ccc2c(c1)c(SC(C)(C)C)c(CC(C)(C)C(=O)O)n2Cc1ccc(Cl)cc1 | 44 (active)
50 | CCOc1ccc(N(CC)S(=O)(=O)c2cccc3nsnc23)cc1 | inactive
51 | CN(C)c1nc(=Nc2cccc(Cl)c2)ss1 | 12 (active)
52 | S=C(NCC1COc2ccccc2O1)Nc1ccc(Br)cc1 (stereo not drawn) | inactive
53 | CCn1c(O)c(N=NC2=NC(=O)CS2)c2cc(C)ccc21 | 11 (active)
54 | CCO[C@H]1OC(C(=O)Nc2ccccc2)=C[C@@H](C2CC2)[C@@H]1CCCO | inactive
55 | Cc1ccc(OCC(=O)NCCCNC(=O)c2ccco2)cc1C | inactive
56 | O=C(CSc1nccc(=O)[nH]1)Nc1ccc(N2CCOCC2)c(Cl)c1 | inactive
57 | Cc1cccc(NC(=O)NC(=S)NC(=O)c2ccccc2)c1 | inactive
58 | CCc1ccc(Oc2coc3cc(O)ccc3c2=O)cc1 | inactive
59 | Cc1cc(C)c(C#N)c(SCC(=O)NN2CC(=O)N(c3ccccc3F)CC2=O)n1 | inactive
60 | O=S(=O)(Nc1cccc(-c2ccc(N3CCOCC3)nn2)c1)c1ccc(Cl)c(Cl)c1 | inactive
61 | CN(CC(=O)Nc1ccc(Cl)cc1)C(=O)CNC(=O)c1ccc2ccccc2c1 | inactive
62 | CCNC(=S)Nc1ccc(OC(F)(F)F)cc1 | inactive
63 | Cc1ccn2c(=O)c(C(=O)NCCC3=CCCCC3)c(O)nc2c1 | inactive
64 | COc1ccc(-n2c(-c3ccc(OC)c(OC)c3)n[nH]c2=S)cc1 | inactive
65 | CC1CCN(S(=O)(=O)c2ccc(NC(=O)C3CC(=O)N(c4ccccc4)C3)cc2)CC1 (stereo not drawn) | inactive
66 | COP1(=O)C[C@@H](O)[C@@H](O)[C@@H](COCc2ccccc2)O1 (stereo partly drawn) | inactive
67 | CCOC(=O)c1c(NC(=S)Nc2ccccc2)sc2c1CCN(C)C2 | inactive
68 | COC(=O)c1ccccc1NC(=O)C1CCN(S(=O)(=O)c2cc(OC)ccc2OC)CC1 | inactive

From PubChem BioAssay AID2648 (Johns Hopkins Ion Channel Center, 2010)
